Results: ChEMBL document CHEMBL5678799 (Biochem J, 2009)

Columns and labels:
[1] = biological target: Mitogen-activated protein kinase 12 (Homo sapiens) (UniProt P53778); assay: Inhibition of recombinant human N-terminal GST-tagged P38gamma (1 to 367 residues) expressed in Escherichia coli assessed as remaining activity at 1 uM using MBP as substrate incubated for 30 mins in presence of [gamma-33P]ATP by filter binding method relative to control
Method in brief: (§1)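 Radiometric kinase panel run robotically at room temperature (21 °C) for 30 min, linear in time and enzyme. […] Activity is expressed as percent of control without compound, from triplicate determinations ± S.D.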

[2] = system: MEF; assay: Induction of cell cycle arrest in mLST8 knockout MEF cells assessed as accumulation at G1 phase at 3 uM incubated for 1 to 3 days by propidium iodide staining based flow cytometric analysis (reference value: 22.2 +/- 0.59%); assay type: toxicity; details: mouse, time 1-3 day
[3] = biological target: Inhibitor of nuclear factor kappa-B kinase subunit beta (Homo sapiens) (UniProt O14920); assay: Inhibition of recombinant human N-terminal His6-tagged IKKbeta (1 to 736 residues) expressed in baculovirus infected Sf21 cells assessed as remaining activity at 10 uM using LDDRHDSGLDSMKDEEY as substrate incubated for 30 mins in presence of [gamma-33P]ATP by filter binding method relative to control
Method in brief: (§2)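 Profiling-centre panel assay performed robotically at 21 °C for 30 min, linear with time and enzyme. […] Values are percent of compound-free control activity, the mean of triplicates ± S.D.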

[4] = biological target: Sphingosine kinase 2 (Homo sapiens) (UniProt Q9NRA0); assay: Inhibition of SPHK2 (unknown origin) assessed as remaining activity at 1 uM using sphingosine as substrate incubated for 30 mins in presence of ATP relative to control
Method in brief: (§3)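 SPHK2 reaction: 10 μM sphingosine, 1 μM ATP, 50 mM Tris/HCl pH 7.5, 200 mM KCl, 5 mM MgCl2, 1 mM EGTA, 1 mM DTT, 30 min at room temperature. Kinase-Glo Plus luminescence read-out. Percentage of control activity, triplicate.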

[5] = biological target: Serine/threonine-protein kinase pim-1 (Homo sapiens) (UniProt P11309); assay: Inhibition of recombinant human N-terminal His6-tagged PIM1 (2 to 313 residues) expressed in baculovirus infected Sf21 cells assessed as remaining activity at 1 uM using RSRHSSYPAGT as substrate incubated for 30 mins in presence of [gamma-33P]ATP by filter binding method relative to control
Method in brief: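 Incubations ran robotically for 30 min at room temperature (21 °C) under linear conditions. Results are percent activity remaining versus controls without compound, as the mean of triplicates ± S.D.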

[6] = biological target: Tyrosine-protein kinase Lck (Homo sapiens) (UniProt P06239); assay: Inhibition of recombinant human N-terminal His6-tagged LCK (2 to 509 residues) expressed in baculovirus infected Sf21 cells assessed as remaining activity at 1 uM using KVEKIGEGTYGVVYK as substrate incubated for 30 mins in presence of [gamma-33P]ATP by filter binding method relative to control
Method in brief: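 Assays ran 30 min at 21 °C, robotically and in the linear range. Remaining activity is given relative to incubations lacking compound, as the average of triplicate determinations ± S.D.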

[7] = system: MEF; assay: Growth inhibition of MEF cells assessed reduction in cell viability at 3 uM incubated for 1 to 3 days by crystal violet staining based assay; assay type: toxicity; details: mouse, time 1-3 day
Method in brief: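 MEFs seeded at 20000 cells per 1.91 cm2 well, grown overnight in 10% foetal bovine serum, then cultured 1, 2 or 3 days with 3 μM inhibitor, 100 nM rapamycin or DMSO. Medium changed every 24 h with freshly dissolved inhibitors. Cells fixed in 4% paraformaldehyde, stained with 0.1% Crystal Violet, dye extracted in 10% acetic acid, A590 read. Quadruplicate wells, expressed as % of DMSO control.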

[8] = biological target: Mitogen-activated protein kinase 8 (Homo sapiens) (UniProt P45983); assay: Inhibition of recombinant human His6-tagged JNK1alpha1 (1 to 384 residues) expressed in baculovirus infected Sf21 cells assessed as remaining activity at 1 uM using ATF2 as substrate incubated for 30 mins in presence of [gamma-33P]ATP by filter binding method relative to control
Method in brief: (§4)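 Robotic radiometric panel assay, 30 min at room temperature (21 °C), with 10 mM magnesium acetate. […] Compound at 1 or 10 µM. Residual activity expressed relative to compound-free control; triplicate average ± S.D.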

[9] = biological target: Sphingosine kinase 2 (Homo sapiens) (UniProt Q9NRA0); assay: Inhibition of SPHK2 (unknown origin) assessed as remaining activity at 10 uM using sphingosine as substrate incubated for 30 mins in presence of ATP relative to control; method in brief: as §3
[10] = biological target: Myosin light chain kinase (Homo sapiens) (UniProt Q32MK0); assay: Inhibition of MLCK (unknown origin) assessed as remaining activity at 10 uM relative to control; method in brief: as §2
[11] = biological target: mTORC2 (Homo sapiens) (UniProt P42345+Q6R327+Q9BVC4+Q9BPZ7); details: HEK293, dose 30-1000 nM, time 30.0 min
[12] = biological target: mTORC1 (Homo sapiens) (UniProt P42345+Q8N122+Q9BVC4); details: HEK293, dose 30-1000 nM, time 30.0 min
[13] = biological target: Phosphorylase b kinase gamma catalytic chain, skeletal muscle/heart isoform (Homo sapiens) (UniProt Q16816); assay: Inhibition of recombinant human N-terminal GST-tagged PHKgamma1 (2 to 297 residues) expressed in Escherichia coli assessed as remaining activity at 10 uM using phosphorylase b peptide as substrate incubated for 30 mins in presence of [gamma-33P]ATP by filter binding method relative to control
Method in brief: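 Incubation was 30 min at room temperature (21 °C) under conditions linear with time and enzyme amount. Activity is reported as percent of control lacking compound, triplicate mean ± S.D.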

[14] = biological target: 3-phosphoinositide-dependent protein kinase 1 (Homo sapiens) (UniProt O15530); assay: Inhibition of recombinant human His6-tagged PDK1 (52 to 556 residues) expressed in baculovirus infected Sf21 cells assessed as remaining activity at 1 uM using PDKtide as substrate incubated for 30 mins in presence of [gamma-33P]ATP by filter binding method relative to control; method in brief: as §4
[15] = biological target: Serine/threonine-protein kinase 26 (Homo sapiens) (UniProt Q9P289); assay: Inhibition of recombinant human N-terminal His6-tagged MST4 (1 to 416 residues) expressed in baculovirus infected Sf21 cells assessed as remaining activity at 1 uM using MBP as substrate incubated for 30 mins in presence of [gamma-33P]ATP by filter binding method relative to control
[16] = biological target: Serine/threonine-protein kinase PAK 4 (Homo sapiens) (UniProt O96013); assay: Inhibition of recombinant human N-terminal GST-tagged PAK4 (2 to 519 residues) expressed in Escherichia coli assessed as remaining activity at 10 uM using RRRLSFAEPG as substrate incubated for 30 mins in presence of [gamma-33P]ATP by filter binding method relative to control; method in brief: as §1
[17] = biological target: Inhibitor of nuclear factor kappa-B kinase subunit beta (Homo sapiens) (UniProt O14920); assay: Inhibition of recombinant human N-terminal His6-tagged IKKbeta (1 to 736 residues) expressed in baculovirus infected Sf21 cells assessed as remaining activity at 1 uM using LDDRHDSGLDSMKDEEY as substrate incubated for 30 mins in presence of [gamma-33P]ATP by filter binding method relative to control; method in brief: as §2

COc1ccc(-c2ccc3c(N4CCOCC4)nc(N4C[C@@H](C)O[C@@H](C)C4)nc3n2)cc1CO [Ku-0063794]
Activity [1]: 89%
Activity [2]: 47.3%
Activity [3]: 89%
Activity [4]: 119%
Activity [5]: 89%
Activity [6]: 69%
growth inhibition (GI) [7]: Toxic
Activity [8]: 80%
Activity [9]: 116%
Activity [10]: 104%
inhibition [11]: Dose-Dependent Effect
inhibition [12]: Dose-Dependent Effect
Activity [13]: 116%
Activity [14]: 89%
Activity [15]: 87%
Activity [16]: 75%
Activity [17]: 104%
